The record followed here is ChEMBL document CHEMBL4130441, “Mortiamides A-D, Cyclic Heptapeptides from a Novel Mortierella sp. Obtained from Frobisher Bay” (J Nat Prod, 2017).

Data set [1] relates to BJ. As to the kind of experiment: Cytotoxicity against human BJ cells assessed as decrease in cell viability at 128 ug/ml after 24 hrs by Alamar blue assay. In kind it is cell-based. In a few lines: (§1)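 Cells treated in 96-well culture plates in triplicate at 128 μg/mL. Viability measured 24 h after treatment with the redox dye Alamar Blue. Fluorescence read at 560/12 nm excitation and 590 nm emission, at time zero and 4 h after dye addition.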
Background: Alamar Blue is a resazurin reagent that responds to reducing activity.

For data set [2], the system named is Keratinocyte. In words: Cytotoxicity against human epidermal keratinocytes assessed as decrease in cell viability at 128 ug/ml after 24 hrs by Alamar blue assay. In short, it runs like this: as §1
The species entered for data set [3] is Homo sapiens. As to the kind of experiment: Cytotoxicity against human HTB-26 cells assessed as decrease in cell viability at 128 ug/ml after 24 hrs by Alamar blue assay. In kind it is functional, cell-based. In a few lines: as §1
Data set [4] has as its system MCF7. In words: Cytotoxicity against human MCF7 cells assessed as decrease in cell viability at 128 ug/ml after 24 hrs by Alamar blue assay. In kind it is functional, cell-based. In short, it runs like this: as §1
Data set [5] relates to Staphylococcus aureus. As to the kind of experiment: Antimicrobial activity against methicillin-resistant Staphylococcus aureus ATCC 33591 at 128 ug/ml after 22 hrs by micro broth dilution assay. In kind it is functional, organism-based. In a few lines: (§2)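 CLSI 96-well microbroth dilution, triplicate; tested at 128 μg/mL; strains MRSA ATCC 33591 and VRE E. faecium EF379; optical density read at time zero and after 22 h incubation to give growth inhibition.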
For orientation: Broth dilution looks for growth in wells or tubes with falling amounts of substance.

Data set [6] has as its system Enterococcus faecium. In words: Antimicrobial activity against vancomycin-resistant Enterococcus faecium EF379 at 128 ug/ml after 22 hrs by micro broth dilution assay. In kind it is functional, organism-based. In a few lines: as §2
Data set [7] deals with Staphylococcus warneri. As to the kind of experiment: Antimicrobial activity against Staphylococcus warneri ATCC 17917 at 128 ug/ml after 22 hrs by micro broth dilution assay. In kind it is functional, organism-based. In short, it runs like this:
(§3)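 CLSI-standard 96-well broth microdilution, run in triplicate. Test concentration 128 μg/mL. Optical density read at time zero and at the final time point; growth inhibition calculated from the change after 22 h incubation.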

Data set [8] concerns Pseudomonas aeruginosa. In words: Antimicrobial activity against Pseudomonas aeruginosa ATCC 14210 at 128 ug/ml after 22 hrs by micro broth dilution assay. In kind it is functional, organism-based. In a few lines: as §3
The subject of data set [9] is Candida albicans. In words: Antimicrobial activity against Candida albicans ATCC 14035 at 128 ug/ml after 22 hrs by micro broth dilution assay. In kind it is functional, organism-based. In short, it runs like this:
as §3

The source made the active and inactive calls. The rule behind the calls is not given here. Where a SMILES comes first, the peptide text is derived from it.

As for `CC[C@@H](C)[C@H]1NC(=O)[C@@H](C)NC(=O)[C@H](Cc2ccccc2)NC(=O)[C@@H](CC(C)C)NC(=O)[C@@H](C(C)C)NC(=O)[C@H](Cc2ccccc2)NC(=O)[C@@H]([C@H](C)CC)NC1=O` (HELM PEPTIDE1{F.[dA].[dI].[dI].F.[dV].[dL]}$PEPTIDE1,PEPTIDE1,1:R1-7:R2$$$V2.0), the Activity entry in data set [1] and in [2] was “Non-Toxic” in each case. Moreover, the result in data set [3], in data set [4], in data set [5], in data set [6], in data set [7] and in data set [8] was inactive. The outcome in [9] was inactive.

On to `CC(C)C[C@@H]1NC(=O)[C@@H](C(C)C)NC(=O)[C@@H](C(C)C)NC(=O)[C@@H](C(C)C)NC(=O)[C@H](Cc2ccccc2)NC(=O)[C@@H](Cc2ccccc2)NC(=O)[C@@H](C(C)C)NC1=O` (HELM PEPTIDE1{F.[dV].[dV].[dV].L.[dV].[dF]}$PEPTIDE1,PEPTIDE1,1:R1-7:R2$$$V2.0), for which the Activity entry in data set [1] and in data set [2] was “Non-Toxic” each time. Moreover, the outcome in [3], in data set [4], in data set [5], in [6], in data set [7] and in [8] was inactive. In addition, in data set [9], the outcome was inactive.

Take `CC[C@@H](C)[C@H]1NC(=O)[C@H](Cc2ccccc2)NC(=O)[C@@H]([C@H](C)CC)NC(=O)[C@@H](C(C)C)NC(=O)[C@@H]([C@H](C)CC)NC(=O)[C@H]([C@@H](C)CC)NC(=O)[C@@H](C)NC1=O`: the Activity result in data set [1] and in data set [2] was “Non-Toxic” in each case. Further, the outcome in data set [3], in data set [4], in data set [5], in data set [6], in [7] and in data set [8] was inactive. Besides, the outcome in data set [9] was inactive.

For `CC(C)[C@H]1NC(=O)[C@H](Cc2ccccc2)NC(=O)[C@@H](C(C)C)NC(=O)[C@@H](C(C)C)NC(=O)[C@@H](C(C)C)NC(=O)[C@H](Cc2ccccc2)NC(=O)[C@@H](Cc2ccccc2)NC1=O` (HELM PEPTIDE1{F.[dV].[dF].F.[dV].[dV].[dV]}$PEPTIDE1,PEPTIDE1,1:R1-7:R2$$$V2.0), the Activity entry in data set [1] and in data set [2] was “Non-Toxic” in each case. Moreover, the outcome in [3], in data set [4], in data set [5], in data set [6], in data set [7] and in data set [8] was inactive. Moreover, the result in data set [9] was inactive.
